pIC50, pKi: −log10 of the molar value. The source made the active and inactive calls. The rule behind the calls is not given here.
Columns and labels:
[1] = Displacement of 125I-Ang2 from AT1 receptor in SPF Sprague-Dawley rat vascular smooth muscle cell membranes after 150 mins by gamma counting method
Outline: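 Primary aortic VSMCs from SPF Sprague-Dawley rats, obtained by explant culture in DMEM/10% FBS and identified by SM α-actin staining; passages 3–6. Whole cells (10^6/well) incubated with 125I-Ang II (diluted to 0.2 nM) and compound at final 10^-12–10^-6 M, 4 °C for 150 min. Washed, lysed in 0.1 M NaOH, γ-counted. IC50 from nonlinear fit of competition curves.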

[2] = test system: Rattus norvegicus; assay: Antihypertensive activity in spontaneous hypertensive rat model assessed as reduction in mean blood pressure at 15 mg/kg, po measured up to 24 hrs; assay type: functional, organism-based
Outline: (§1)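 Male SHRs (250 ± 20 g) were randomized, 6 per group. Compound was suspended in 0.5% sodium carboxymethyl cellulose and given orally; vehicle-only negative control. Mean blood pressure was calculated as (SBP − DBP)/3 + DBP from systolic and diastolic readings over the time course. Data are mean ± SD, with p < 0.05 taken as significant.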

[3] = test system: Rattus norvegicus; assay: Antihypertensive activity in spontaneous hypertensive rat model assessed as reduction in mean blood pressure at 15 mg/kg, po after 3 hrs; assay type: functional; outline: as §1
[4] = test system: Rattus norvegicus; assay: Antihypertensive activity in spontaneous hypertensive rat model assessed as reduction in mean blood pressure at 15 mg/kg, po after 12 hrs; assay type: functional, organism-based; outline: as §1

pIC50 [1] | Structure (SMILES) | pKi [1] | Activity [2] | Activity [3] | Activity [4]
8.11 | CCCC1=NC2(CCCC2)C(=O)N1Cc1cccc2c1ccn2-c1ccccc1-c1nnn[nH]1 | 8.25 | Active |  | 
8.21 | CCCCCC1=NC2(CCCC2)C(=O)N1Cc1cccc2c1ccn2-c1ccccc1-c1nnn[nH]1 | 8.33 | Active |  | 
8.52 | CCCCC1=NC2(CCCC2)C(=O)N1Cc1cccc2c1ccn2-c1ccccc1-c1nnn[nH]1 | 8.66 |  | 40.57 mmHg | Active
8.21 | CCCCCCC1=NC2(CCCC2)C(=O)N1Cc1ccc2c(ccn2-c2ccccc2-c2nnn[nH]2)c1 | 8.33 |  |  | 
8.15 | CCCC1=NC2(CCCC2)C(=O)N1Cc1ccc2c(ccn2-c2ccccc2-c2nnn[nH]2)c1 | 8.29 | Active |  | 
8.84 | CCCCC1=NC2(CCCC2)C(=O)N1Cc1ccc(-c2ccccc2-c2nnn[nH]2)cc1 [IRBESARTAN] | 8.98 | Active |  | 
8.27 | CCCCCC1=NC2(CCCC2)C(=O)N1Cc1ccc2c(ccn2-c2ccccc2-c2nnn[nH]2)c1 | 8.47 | Active |  | 
